Assay results published in ChEMBL document CHEMBL2169772, “Discovery of (2S)-1-[4-(2-{6-amino-8-[(6-bromo-1,3-benzodioxol-5-yl)sulfanyl]-9H-purin-9-yl}ethyl)piperidin-1-yl]-2-hydroxypropan-1-one (MPC-3100), a purine-based Hsp90 inhibitor” (J Med Chem, 2012).

How the values were obtained:
[1] = Metabolic stability in human liver microsomes assessed as percent of residual drug in presence of NADPH incubated for 40 mins by LC-ESI-MS/MS method; format: ADME, Microsome; conditions: liver microsomes, read-out: Stability
In short: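 Test article incubated in duplicate with human liver microsomes (0.5 mg/mL protein) in 100 mM potassium phosphate pH 7.4. Started with 1 mM NADPH. Stopped with acetonitrile at 0, 10, 20 and 40 min. LC-MS/MS peak area at 40 min reported as percent of 0 min. No-NADPH control incubated for 40 min.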

[2] = Cytotoxicity against human NCI-ADR-RES cells overexpressing P-gp 1 assessed as inhibition of tumor growth incubated for 72 hrs by luminometry; format: functional, cell-based
In short: (§1)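 Cells seeded at 5000 per well in DMEM with 10% serum and left overnight. Compound added from DMSO dilutions (0.4% DMSO final) for 72 h. After 5 min at room temperature, ATPLite two-step lysis and substrate added, 5 min incubation, then luminescence read. Values are the mean of at least two experiments.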

HCT-116 = assay: Cytotoxicity against human HCT116 cells assessed as inhibition of tumor growth incubated for 72 hrs by luminometry; format: functional, cell-based; conditions: HCT-116, 72 h; in short: as §1
Heat shock protein HSP90 [3] = molecular target: T1, Heat shock protein HSP90 (Homo sapiens, UniProt P07900+P08238); assay: Inhibition of human HSP90 using BODIPY labelled geldanamycin as substrate by fluorescence polarization assay; format: protein assay
Heat shock protein HSP90 [4] = molecular target: T1, Heat shock protein HSP90; assay: Inhibition of human HSP90 in HCT116 cells expressing Her2 gene assessed as degradation of Her2 after 4 hrs by luciferase reporter gene assay; format: cell-based; conditions: hct-116
In short: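 HCT116 cells stably transfected with Her2 kinase domain (aa 641–975) fused to firefly luciferase. Seeded at 10 000 per well in DMEM with 10% serum and left overnight. Compound added from DMSO (0.4% final) for 4 h. Steady-Glo added at room temperature for 5 min, then luminescence read.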

[5] = Oral bioavailability in Swiss nude mouse at 10 mg/kg by LC-ESI-MS/MS method; format: ADME, organism-based; conditions: in vivo
In short: (§2)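 Mice dosed by oral gavage, vehicle DMA/PEG300/EtOH/H2O (3/40/12/45, v/v/v/v). Blood drawn by cardiac puncture into EDTA plasma. Three or five animals per time point. Plasma precipitated with acetonitrile plus internal standard. Quantified by LC-ESI-MS/MS against a 10–10 000 ng/mL standard curve with QC samples. Noncompartmental analysis.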

[6] = AUC in Swiss nude mouse at 10 mg/kg, po by LC-ESI-MS/MS method; format: ADME, organism-based; parameters: dose 10 mg/kg, route oral; conditions: plasma; in short: as §2
[7] = Cmax in Swiss nude mouse at 10 mg/kg, po by LC-ESI-MS/MS method; format: ADME, organism-based; parameters: dose 10 mg/kg, route oral; conditions: in vivo; in short: as §2
[8] = Tmax in Swiss nude mouse at 10 mg/kg, po by LC-ESI-MS/MS method; format: ADME, organism-based; parameters: dose 10 mg/kg, route oral; conditions: in vivo; in short: as §2
[9] = AUC in Swiss nude mouse at 2.5 mg/kg, iv by LC-ESI-MS/MS method; format: ADME, organism-based; parameters: dose 2.5 mg/kg, route intravenous; conditions: plasma
In short: (§3)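 Intravenous dose in mice, vehicle DMA/PEG300/EtOH/H2O 3/40/12/45. Sampling at 5, 15, 30, 60, 120, 240, 480 and 720 min, three or five animals per time point. Cardiac-puncture EDTA plasma. Acetonitrile protein precipitation with internal standard, then LC-ESI-MS/MS (10–10 000 ng/mL curve). Parameters by noncompartmental fit.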

[10] = Half life in Swiss nude mouse at 2.5 mg/kg, iv by LC-ESI-MS/MS method; format: ADME, organism-based; parameters: dose 2.5 mg/kg, route intravenous; conditions: in vivo; in short: as §3
[11] = Volume of distribution in Swiss nude mouse at 2.5 mg/kg, iv by LC-ESI-MS/MS method; format: ADME, organism-based; parameters: dose 2.5 mg/kg, route intravenous; conditions: in vivo; in short: as §3
Mus musculus = assay: Hepatic clearance in Swiss nude mouse at 2.5 mg/kg, iv by LC-ESI-MS/MS method; format: ADME, organism-based, Liver; parameters: dose 2.5 mg/kg, route intravenous; conditions: in vivo; in short: as §3

SMILES	remaining at 40 min [1] [%]	IC50 (Heat shock protein HSP90 [3]) [nM]	IC50 (Heat shock protein HSP90 [4]) [nM]	IC50 [2] [nM]	IC50 (HCT-116) [nM]	further results
Nc1ncnc2c1nc(Sc1cc3c(cc1Br)C(=O)CC3)n2CCC1CCN(C=O)CC1	30	60	60	100000	270	
Nc1ncnc2c1nc(Sc1cc3c(cc1Br)OCO3)n2CCc1ccccc1F	< 1	30	50		200	
Nc1ncnc2c1nc(Sc1cc3c(cc1Br)OCO3)n2CCC1CCNCC1	78	470	950	> 100000	4600	
CC(C)(C)n1nnnc1N1CCC(CCn2c(Sc3cc4c(cc3Br)OCO4)nc3c(N)ncnc32)CC1		1800				
Nc1ncnc2c1nc(Sc1cc3c(cc1Br)OCO3)n2CC[C@H]1CCCCN1C=O		190				
CN1CCOc2cc(Br)c(Sc3nc4c(N)ncnc4n3CCC3CCN(C=O)CC3)cc21	0	310	210	20000	1500	
Nc1ncnc2c1nc(Sc1cc3c(cc1Br)OCO3)n2CCc1ccccc1Br [BROMODERIVATIVE]	< 1	30	50		200	
Nc1ncnc2c1nc(Sc1cc3c(cc1Br)OCO3)n2CCC1CCN(CC(F)(F)F)CC1		600				
Nc1ncnc2c1nc(Sc1cc3c(cc1Br)OCO3)n2CCC1CCN(CC2CCCCC2)CC1	10	240	250	722	1000	
CN1CCOc2cc(Sc3nc4c(N)ncnc4n3CCC3CCN(C=O)CC3)c(Br)cc21		65	32	100000	250	
Nc1ncnc2c1nc(Sc1cc3ccoc3cc1Br)n2CCC1CCN(C=O)CC1	51	900	660	7900	4400	
Cn1nnnc1N1CCC(CCn2c(Sc3cc4c(cc3Br)OCO4)nc3c(N)ncnc32)CC1	0	45	31	130	62	
Nc1ncnc2c1nc(Sc1cc3c(cc1Br)OCO3)n2CCC1CCOCC1	0	57	90		590	
Nc1ncnc2c1nc(Sc1cc3c(cc1Br)OCC3)n2CCC1CCN(C=O)CC1	5	400	280	86000	1200	
Nc1ncnc2c1nc(Sc1cc3c(cc1Br)OCO3)n2CCC1CCC(F)(F)CC1	15	1000				
Nc1ncnc2c1nc(Sc1cc3c(cc1Br)OCO3)n2CC[C@@H]1CCCCN1C=O		180				
Nc1ncnc2c1nc(Sc1cc3c(cc1Br)OCO3)n2CCc1ccccc1Cl [CHLORODERIVATIVE]	< 1	30	50		200	
Nc1ncnc2c1nc(Sc1cc3occc3cc1Br)n2CCC1CCN(C=O)CC1	53	59	48	1100	260	bioavailability [5]: 131%; AUC [6]: 4610 ng·h/mL; Cmax [7]: 2230 ng/mL; Tmax [8]: 30 min; AUC [9]: 880 ng·h/mL; half-life [10]: 18 min; Vd [11]: 1.06 L/kg; CLH (Mus musculus): 47.35 mL/min/kg
Nc1ncnc2c1nc(Sc1cc3c(cc1Br)CCC3)n2CCC1CCN(C=O)CC1	1	20		230	20	
Nc1ncnc2c1nc(Sc1cc3c(cc1Br)CCO3)n2CCC1CCN(C=O)CC1		40	10	1800	90	

Second part, led by results:

remaining at 40 min [1] [%]	IC50 (Heat shock protein HSP90 [3]) [nM]	IC50 (Heat shock protein HSP90 [4]) [nM]	SMILES	IC50 [2] [nM]	IC50 (HCT-116) [nM]	further results
32	650	540	C[C@H](O)C(=O)N1CCC(CCn2c(Sc3cc4c(cc3Cl)OCO4)nc3c(N)ncnc32)CC1	20000	2700	
1	110	110	Nc1ncnc2c1nc(Sc1cc3c(cc1Br)OCO3)n2CCC1CCN(C(=O)C2CC2)CC1	930	650	
0	250	250	Nc1ncnc2c1nc(Sc1cc3c(cc1Br)OCO3)n2CCC1CCN(C(=O)C2CCCC2)CC1	370	1300	
10	110	100	C#CCN1CCC(CCn2c(Sc3cc4c(cc3Br)OCO4)nc3c(N)ncnc32)CC1	700	740	
21	34	28	C[C@H](O)C(=O)N1CCC(CCn2c(Sc3cc4c(cc3Br)CCO4)nc3c(N)ncnc32)CC1	11000	210	
44	68	110	CC(C)C[C@H](N)C(=O)N1CCC(CCn2c(Sc3cc4c(cc3Br)OCO4)nc3c(N)ncnc32)CC1	34000	890	
38	60	190	Nc1ncnc2c1nc(Sc1cc3c(cc1Br)OCO3)n2CCC1CCN(C(=O)[C@@H]2CCCN2)CC1	89000	830	
	180	960	CC(C)(N)C(=O)N1CCC(CCn2c(Sc3cc4c(cc3Br)OCO4)nc3c(N)ncnc32)CC1	50000	1600	
	700	110	CC(C)CN1CCC(CCn2c(Sc3cc4c(cc3Br)OCO4)nc3c(N)ncnc32)CC1	1980		
31	210	92	Nc1ncnc2c1nc(Sc1cc3c(cc1Cl)OCO3)n2CCC1CCN(C=O)CC1	7600	1400	
0	300		CCCC(=O)N1CCC(CCn2c(Sc3cc4c(cc3Br)OCO4)nc3c(N)ncnc32)CC1	2000	850	
	70	80	CN(C)CC(=O)N1CCC(CCn2c(Sc3cc4c(cc3Br)OCO4)nc3c(N)ncnc32)CC1	100000	200	
69	110	200	C[C@H](N)C(=O)N1CCC(CCn2c(Sc3cc4c(cc3Br)OCO4)nc3c(N)ncnc32)CC1	100000	1200	
	> 5000		CC(C)(O)C(=O)N1CCC(CCn2c(Sc3cc4c(cc3Br)OCO4)nc3c(N)ncnc32)CC1			
17	60	90	CC(=O)N1CCC(CCn2c(Sc3cc4c(cc3Br)OCO4)nc3c(N)ncnc32)CC1	3000	730	
81	210	250	N#Cc1cc2c(cc1Sc1nc3c(N)ncnc3n1CCC1CCN(C=O)CC1)OCO2		25000	
2	110	34	CC(=O)C(=O)N1CCC(CCn2c(Sc3cc4c(cc3Br)OCO4)nc3c(N)ncnc32)CC1	100000	270	
